Results published in PMC5562219 (Theranostics, 2017).

Columns and labels:
[1] = system: primary cultured cortical neurons; test: CCK-8 assay on neuronal cultures; type: cell-based, mouse; conditions: CCK-8, neuronal cultures treated with different dilutions of the probes for 24 h
[2] = system: MHC-I molecules in ischemic brain; test: In vivo and ex vivo NIRF imaging in photothrombotic stroke mice; parameters: species or system mouse
In short: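 Photothrombotic stroke in male C57BL/6 mice (6 weeks old), with brains illuminated 15 min and lesions confirmed by T2 MRI at 24 h. Cy5.5-labelled probe or scrambled control probe given i.v. via tail vein (10 nM, 200 μL PBS pH 7.4). Serial brain NIRF imaging 1–24 h (ex 675 nm, em 695 nm long pass). TBR taken as ischemic/contralateral hemisphere. Brain, heart, spleen, liver, kidney and lung then imaged ex vivo; n=6, mean±SEM.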

How did the cytotoxicity to neurons [1] turn out when K(Cy5.5)ALYNFATM [Cy5.5-H2BP] was run?
Its cytotoxicity to neurons is “low cytotoxicity”.

And the “ex vivo NIRF signal intensity in the kidney” value ([2]; 24 h after injection of the probe, suggests excretion mainly via the kidney)?
The value was “high signal intensity”.

What about the “target background ratio (TBR), ischemic/contralateral hemisphere” value ([2]; 24 h after probe administration, compared with Cy5.5-H2CP probe, n=6 per group) of the same substance?
The value was “significantly enhanced”.

What about the “TBR values in brain versus other organs” value ([2]; ex vivo NIRF images, brain, heart, liver, spleen, lung, kidney, n=6) of the same substance?
Its value is “significantly higher in the brain than in other organs”.

And the “time of peak NIRF signal intensity post-injection” value ([2]; photothrombosis model mice, tail vein injection, 10 nM, 200 μL in PBS pH 7.4)?
The value was “approximately 8 h”.
